UBC9 SUMO inh = inhibitors of in vitro SUMOylation cascade, primary screen, biochemical, HTRF, uHTS. AID 2006, 2009. HTRF SUMOylation assay, SAE1/SAE2 + UBC9. SUMO-conjugating enzyme UBC9 (Homo sapiens), P63279. inhibition, % at 35 µM. 290,000 compounds, 0.36% hits; in the data active = inhibition above about 50%, passing the limit was not always enough
Target sequence (P63279 whole entry, looked up): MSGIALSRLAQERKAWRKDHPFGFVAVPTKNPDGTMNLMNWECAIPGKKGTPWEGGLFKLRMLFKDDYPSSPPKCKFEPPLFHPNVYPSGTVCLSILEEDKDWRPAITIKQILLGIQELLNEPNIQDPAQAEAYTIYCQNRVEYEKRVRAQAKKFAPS
IMP-1 inh = IMP-1 metallo-beta-lactamase inhibitors, primary screen, biochemical, epi-absorbance readout, Pseudomonas aeruginosa enzyme. metallo-beta-lactamase IMP-1 (Pseudomonas aeruginosa). purified IMP-1, nitrocefin hydrolysis, epi-absorbance fluorescence. inhibition, % at 5.6 µM. 290,000 compounds, 0.45% hits. AID 1556, 2009;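 active = inhibition above the mean plus 3 SD of all compounds in the same screening run, cut at about 4.5% in these data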;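 note: 0% = IMP-1 with DMSO and 100% = DMSO wells lacking enzyme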
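System – purified recombinant IMP-1 beta-lactamase · Input – IMP-1 dispensed at 0.2 nM · Timing – 15 min preincubation plus 25 min reaction at 25 °C · Signal – Epi-absorbance fluorescence, 480 nm excitation, 530 nm emission · Measure – percent IMP-1 inhibition derived from blank-referenced optical density · Controls – Enzyme-plus-DMSO low control, enzyme-free DMSO high control · Replication – singlicate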
PHOSPHO1 block = PubChem AID 1565; recombinant PHOSPHO1, absorbance phosphatase assay; 290,000 compounds, 1.1% hits; Phosphoethanolamine/phosphocholine phosphatase (Homo sapiens), Q8TCT1; inhibition, % at 13.3 µM; in the data active = inhibition above about 60%
Target sequence (Q8TCT1 whole entry, looked up): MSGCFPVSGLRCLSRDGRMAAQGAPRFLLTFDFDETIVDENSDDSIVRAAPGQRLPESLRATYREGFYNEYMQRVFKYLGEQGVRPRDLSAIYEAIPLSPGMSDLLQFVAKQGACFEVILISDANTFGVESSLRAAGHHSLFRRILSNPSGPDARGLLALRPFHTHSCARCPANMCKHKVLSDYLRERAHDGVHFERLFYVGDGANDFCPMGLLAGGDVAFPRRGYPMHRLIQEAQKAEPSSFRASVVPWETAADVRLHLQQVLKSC
VIM-2 inhibitor = VIM-2 metallo-beta-lactamase inhibitors, primary screen, biochemical, epi-absorbance readout, Pseudomonas aeruginosa enzyme. purified VIM-2, nitrocefin hydrolysis, epi-absorbance fluorescence. inhibition, % at 5.6 µM. 290,000 compounds, 0.89% hits;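 active = inhibition above the mean of all tested compounds plus 3 SD, cutoff set per screening run, cut at about 7.5% in these data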;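 note: red hydrolysis product quenches plate fluorescence so inhibitors raise well fluorescence; 0% = enzyme with DMSO and 100% = DMSO without enzyme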
HCV NS3 hel inh = inhibitors of HCV NS3 helicase, primary screen, biochemical, Cy5 molecular beacon fluorescence | 290,000 compounds, 0.56% hits | inhibition, % at 10.9 µM | NS3 helicase DNA unwinding;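 active = inhibition above the mean of all tested compounds plus 3 SD, set per campaign, cut at about 35% in these data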;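 note: 0% = DMSO wells and 100% = thioflavine S control wells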
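Measured by: Cy5 fluorescence, 0 and 60 min reads / Assay system: NS3 helicase fragment of HCV / Control set: low DMSO, high thioflavine S at 110 µM / Times: 1 h reaction at 25 °C, ATP-initiated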
HCV core dimer = inhibitors of HCV core protein dimerization, primary screen, biochemical, TR-FRET, high-throughput | TR-FRET GST/Flag-core106 dimerization, 1536-well | inhibition, % at 5 µM | 300,000 compounds, 0.33% hits | AID 1899, 2009;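 active = inhibition above the mean of all tested compounds plus 3 SD, set per screening campaign, cut at about 45% in these data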
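Material: Tagged HCV core106 pair (GST and Flag) | Amount: GST-core106 13.5 nM, Flag-core106 17 nM | Medium: KF-containing HEPES buffer, pH 7.45, DTT, CHAPS, BSA | Reagent: Eu donor and XL665 acceptor anti-tag antibodies | Schedule: 4 h at 22.5 °C | Technique: Time-resolved FRET, ex 340 nm, em 617 and 671 nm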
Active calls of the source: *; / = no result given. Rows were chosen to be rich in hits. Some 3.1% of all compounds tested hit in one or more screens of this group.

SMILES	UBC9 SUMO inh	IMP-1 inh	PHOSPHO1 block	VIM-2 inhibitor	HCV NS3 hel inh	HCV core dimer
Cc1cc(C)n2nc(-c3sccc3-n3cccc3)cc2n1	13.6	-1.7	62.0*	1.5	16.6	5.3
Cc1ccc(-c2cc(C(=O)Nc3ccc(S(=O)(=O)Nc4ncccn4)cc3)[nH]n2)c(O)c1C	30.6	-4.3	3.3	-1.8	-2.0	6.6
FC(F)Sc1ccc(N=C2NN=C(c3ccc4c(c3)OCCO4)CS2)cc1	-6.8	3.4	64.4*	-1.9	-0.8	1.4
COCCCn1c(SCC(=O)Nc2ccc(C)cc2)nc2ccccc2c1=O	-4.7	-0.6	-5.7	-1.6	-0.3	6.6
CCCCN(Cc1ccco1)S(=O)(=O)c1ccc(-c2ccc(=O)[nH]n2)s1	15.8	-2.0	15.4	-3.2	31.9	-5.5
Cc1ccc(S(=O)(=O)NCC(=O)OCc2nnc(-c3ccccc3)o2)cc1	9.1	-3.1	65.4*	-1.4	4.3	0.3
Oc1cccc(Nc2c3ccccc3nc3ccccc23)c1	2.2	-4.2	60.8*	11.4*	26.3	-6.5
N=c1c(C(=O)NC2CCCCC2)cc2c(=O)n3ccccc3nc2n1Cc1ccc(F)cc1	1.3	0.4	31.9	9.9*	-23.6	12.1
COc1ccc(-n2c(COc3ccc(C)cc3)nnc2SCc2ccc(C#N)cc2)cc1	-5.9	-1.8	73.4*	-3.8	-14.3	9.9
S=c1[nH]c2ccccc2n2c(=S)[nH]nc12	-13.5	-4.5	-3.5	-2.6	6.5	-38.9
CCOc1ccc(NC(=O)C/C(C)=N/NC(=O)COc2ccc(Br)cc2C)cc1	5.0	-3.1	32.5	-1.5	-9.0	-3.1
O=C(Nc1ccc2c(c1)OCO2)C1CCCN1C(=O)Nc1ccccc1 (stereo unspecified)	7.8	-3.8	18.4	-2.8	1.9	12.6
CNc1ncc(Cc2ccccc2)s1	5.8	40.1*	11.7	-0.2	4.6	2.1
Cc1ccc(N/N=C/c2c(O)cc(C)oc2=O)cc1	-29.5	-3.6	88.3*	-1.3	8.2	-33.2
CCCNc1nc2ccccc2n2c(C)nnc12	2.4	-5.7	/	11.1*	14.1	-15.2
O=C(Nc1ccc(Cl)c(Cl)c1)Nc1cc(C(=O)NC2CC2)ccc1Cl	-16.7	-5.7	9.1	-3.7	10.5	-1.8
O=C(CN1C(=O)/C(=C/c2ccccc2)SC1=S)NC1C=CS(=O)(=O)C1 (stereo unspecified)	/	0.7	18.3	-0.7	-0.4	13.2
CCOC(=O)[C@H]1[C@H]2COc3cc(OC)ccc3[C@@H]2N2C(=O)c3cc(OC)c(OC)cc3NC(=O)[C@@]12C	/	/	/	/	/	-2.5
CNC(=O)C(Sc1nc(C)nc2c1oc1ccccc12)C(C)=O (stereo unspecified)	-0.2	-0.9	88.1*	1.8	-3.6	11.1
CC1CCN(C(=O)Cn2c3ccccc3c3nc4n(c(=O)c32)CCS4)CC1	/	-0.9	29.8	1.9	-6.3	0.3
Cc1oc2c(C)c3oc(=O)c(CCC(=O)N4C[C@H]5C[C@@H](C4)c4cccc(=O)n4C5)c(C)c3cc2c1C	38.0	-3.8	29.1	3.1	-10.7	3.8
O=C(Cn1cnc(S(=O)(=O)N2CCCC2)c1)Nc1cccc(F)c1	-7.2	-4.5	-4.3	-3.7	3.3	-7.4
C1CCN(Cc2nnnn2CC2CCCO2)CC1 (stereo unspecified)	2.8	-5.4	32.3	-4.9	-2.3	-2.6
CCNc1nc(SCC(=O)OC)nc(N(C)C)n1	11.3	-0.9	28.0	0.8	0.8	-3.7
Cc1ccc(NC(=O)c2ccc3c(=O)n4c(nc3c2)CCCCC4)cc1F	2.5	-1.9	26.1	0.7	9.0	2.2
SMILES	UBC9 SUMO inh	IMP-1 inh	PHOSPHO1 block	VIM-2 inhibitor	HCV NS3 hel inh	HCV core dimer
CCCCSc1nnc2c(n1)OC(C(=O)c1ccccc1)Nc1ccccc1-2 (stereo unspecified)	17.1	-2.9	90.2*	-0.9	6.0	/
CC1=C(C(=O)Nc2ccccc2C)C(c2ccccc2)NC(=O)N1 (stereo unspecified)	15.9	4.5*	-11.3	-0.1	0.1	0.5
Cc1ccc(NC(=O)CSc2nc3ccccc3c(=O)n2CCCC(=O)N2CCCC2)cc1	10.3	10.1*	26.3	0.8	0.4	1.8
Cn1ccnc1SCC(=O)Nc1ccc(F)c([N+](=O)[O-])c1	-9.7	-2.0	4.7	-1.4	9.6	-0.6
O=C(Oc1csc(=S)n1C(=O)c1ccccc1)c1ccccc1	13.2	-4.0	83.3*	0.5	-10.7	-1.4
Fc1cccc(-n2c(-c3cccs3)nc3nc4ccccc4nc32)c1	54.9*	-0.8	24.8	-1.8	1.9	-0.8
Cc1nnc(NC(=O)c2c(-c3ccccc3Cl)noc2C)s1	3.1	-2.4	60.1*	1.8	-12.5	-4.0
C=CCOc1ccc(C(=O)CC)cc1OC	13.1	-5.0	4.2	0.2	-2.8	10.9
CC1=Nc2nc(N3CCCCC3)c(C#N)c3c4c(nc(c23)N1)N(c1ccc(C(C)C)cc1)C(=O)C4	59.7*	-1.3	1.5	-1.2	30.1	46.2*
Cc1cc2cc(C(c3nnnn3Cc3ccco3)N3CCc4ccccc43)c(=O)[nH]c2cc1C (stereo unspecified)	30.6	-3.4	43.0	-3.7	27.4	29.1
COc1cc2cccc(OC)c(=O)c2c(OC)c1OC	19.2	-2.2	11.4	-1.7	2.5	-6.2
Cc1cc(C)cc(NCc2cc(=O)oc3cc(-c4ccccc4)c(O)cc23)c1	3.6	1.5	-13.4	-0.2	0.1	10.2
O=C(Cn1nnc2ccccc21)NNC(=S)NC1CCCCC1	-18.3	-4.8	-102.9	-4.1	-4.0	-3.4
CC(C)(C)NC(=O)CN1C(=O)/C(=C/c2ccccc2)SC1=S	17.5	-1.9	24.5	1.7	-0.3	16.3
O=C(NNC(=O)c1cccc(-n2cccc2)c1)c1ccc(F)cc1	/	/	/	/	/	52*
Cc1cccc(C)c1-n1cccc1/C=C1/C(=N)N2C(=NC1=O)SN=C2S(C)(=O)=O	18.3	-1.5	-3.7	-2.2	-4.4	25.1
Cc1c(Cl)cccc1NS(=O)(=O)c1c(C(=O)N2CCOCC2)c(C)n(C)c1C	-10.8	1.1	42.6	-0.6	3.5	-10.3
CC(C)[N+](C)(C)CC(O)CN(c1ccccc1)c1ccccc1 (stereo unspecified)	4.8	-0.2	85.1*	2.5	3.0	-2.5
Cc1cc(C)cc(OCC(=O)O/N=C(\N)c2cccnc2)c1	7.5	-0.8	28.1	-2.4	1.2	/
O=C1c2ccccc2C(=O)N1CSc1nnc2c3ccccc3n(CCc3ccccc3)c2n1	9.4	3.1	7.8	-0.9	8.1	16.6
